# Source: ChEMBL document CHEMBL1240369, “Antiviral efficacy of the novel compound BIT225 against HIV-1 release from human macrophages” (Antimicrob Agents Chemother, 2010)
# Activity calls are given as the source filed them. No cut-off for these calls is given here.
# Biological target: Protease (Human immunodeficiency virus 1) (UniProt Q9YQ12)
# Assay: Inhibition of HIV1 protease assessed as substrate cleavage by cell free assay
# Outline: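 Cell-free fluorometric protease assay: compound (1–100 μM) was premixed with 2 μM quenched HIV-1 protease substrate 1. Background fluorescence (ex 340/em 490 nm) was read every 5 s for 5 min. HIV-1 protease was then added at 1.5% and cleavage followed for a further 5 min. LPV and EFV served as controls.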
# Sequence of Protease (Human immunodeficiency virus 1) (Q9YQ12 as listed by the source): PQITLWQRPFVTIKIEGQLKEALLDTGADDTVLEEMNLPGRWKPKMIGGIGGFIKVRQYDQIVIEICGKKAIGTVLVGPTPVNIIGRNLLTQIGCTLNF
row,SMILES,Activity
1,O=C1Nc2ccc(Cl)cc2[C@@](C#CC2CC2)(C(F)(F)F)O1,inactive
2,Cc1cccc(C)c1OCC(=O)N[C@@H](Cc1ccccc1)[C@@H](O)C[C@H](Cc1ccccc1)NC(=O)[C@H](C(C)C)N1CCCNC1=O,Active
